The list is not random: actives were taken first. Their share in the collection is about 1.5%.
Hsp70 activator = switches on Hsp70 transcription; HeLa Hsp70 promoter luciferase reporter, luminescence; scaled: vehicle 0, proteasome-inhibitor control 100%; activation, % at 10 µM; 0.04% of 200,000 active;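 active = activation above the mean across all tested compounds plus 3 SD, cutoff set per campaign, cut at about 5.5% in these data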
RBBP9 inhibitor = inhibitors of human serine hydrolase RBBP9. recombinant RBBP9, FP-Rh probe fluorescence polarization. inhibition, % at 7.94 µM. 0.2% of 220,000 active. AID 1515;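 active = inhibition above the campaign mean of all tested compounds plus 3 SD, cut at about 14% in these data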
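Test system – recombinant human RBBP9 · Input – RBBP9 2.5 µM in dispensing solution, pre-mixing · Medium – Tris buffer pH 8.0, NaCl, Pluronic · Schedule – preincubation 30 min plus labeling 45 min at 25 °C · Measured by – fluorescence polarization · Measure – % inhibition · Controls – DMSO and no-protein wells · Replicates – one well per compound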
p97 inhibitor = human p97 ATPase inhibition. inhibition, % at 8 µM. recombinant p97 ATPase, Kinase-Glo ATP luminescence, 3 h. 0.42% of 220,000 active. P55072. AID 1481; in the data active = inhibition above about 15%
Target sequence (P55072 whole entry, looked up): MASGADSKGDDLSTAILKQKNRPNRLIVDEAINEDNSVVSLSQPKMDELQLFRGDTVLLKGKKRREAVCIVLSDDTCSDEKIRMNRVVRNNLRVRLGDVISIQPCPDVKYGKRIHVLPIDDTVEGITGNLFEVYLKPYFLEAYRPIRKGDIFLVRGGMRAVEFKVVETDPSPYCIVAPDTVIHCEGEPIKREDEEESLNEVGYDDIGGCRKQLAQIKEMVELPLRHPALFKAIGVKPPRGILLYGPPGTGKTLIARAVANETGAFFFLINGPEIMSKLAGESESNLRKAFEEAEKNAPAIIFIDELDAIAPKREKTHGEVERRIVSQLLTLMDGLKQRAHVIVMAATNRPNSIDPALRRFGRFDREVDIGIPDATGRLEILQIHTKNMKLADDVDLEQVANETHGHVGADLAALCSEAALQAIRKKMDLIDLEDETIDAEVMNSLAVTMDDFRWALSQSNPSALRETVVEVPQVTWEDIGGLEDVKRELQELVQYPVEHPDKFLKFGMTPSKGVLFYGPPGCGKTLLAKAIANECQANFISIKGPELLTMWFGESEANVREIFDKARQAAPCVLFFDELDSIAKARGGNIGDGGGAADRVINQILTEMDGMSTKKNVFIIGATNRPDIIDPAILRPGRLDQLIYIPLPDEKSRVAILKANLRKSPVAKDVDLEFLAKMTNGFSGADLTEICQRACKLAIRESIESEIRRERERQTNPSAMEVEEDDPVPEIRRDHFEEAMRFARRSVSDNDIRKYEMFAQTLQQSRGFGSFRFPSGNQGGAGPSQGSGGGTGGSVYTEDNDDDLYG
PP1 inh = PP1-alpha (human) inhibition in PP5 counter-screen. purified PP1alpha, OMFP fluorescence. inhibition, % at 6.7 µM. 0.9% of 320,000 active;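 active = inhibition above the mean inhibition of all tested compounds plus 3 SD, computed separately for each screening campaign, cut at about 15% in these data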
PKD1 kinase inh = blocks activity of human protein kinase D1. inhibition, % (no concentration beside the values). PKD1 kinase fluorescence polarization assay. 0.056% of 200,000 active. Q15139. AID 797; in the data active = inhibition above about 50%
PP5 inh = PP5 (human) phosphatase inhibition; P53041; purified PP5c, OMFP substrate fluorescence; inhibition, % at 6.7 µM; 0.18% of 320,000 active;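 active = inhibition above the campaign's mean inhibition across all tested compounds plus 3 SD, cut at about 9.5% in these data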
PP1 inh confirm = human PP1 phosphatase inhibition, confirmation. shares compounds with PP1 inh. AID 2358. purified PP1alpha, OMFP substrate fluorescence. 52% of 1,900 active. inhibition, % at 6.7 µM;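 active = mean PP1 inhibition above a set limit taken from the earlier primary screen, cut at about 15% in these data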
PP5 inh counter = counter-screen for PP1 inhibitors: human PP5 phosphatase inhibition; AID 2360; 4% of 1,900 active; shares compounds with PP1 inh; purified PP5c, OMFP fluorescence; inhibition, % at 6.7 µM;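 active = mean PP5 inhibition over triplicate wells above about 9.5% taken from the earlier PP1 screen, limit read from the data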
Large screens that a line does not name were inactive (follow-up assays come after a bar, where shown).

Cc1occc1-c1nnc(SCC(=O)c2ccc(Cl)cc2)n1C	none
COc1ccc(NC(=O)NNC(=O)COc2ccc3cc(Br)ccc3c2)c(OC)c1	PP1 inh 20 (no result: Hsp70 activator, RBBP9 inhibitor, p97 inhibitor, PKD1 kinase inh) | PP1 inh confirm 23 | PP5 inh counter inactive
COc1cc(Br)cc(/C=N/NC(=O)Cc2ccccc2)c1O	PP1 inh 19 (no result: Hsp70 activator, RBBP9 inhibitor, p97 inhibitor, PKD1 kinase inh) | PP1 inh confirm inactive | PP5 inh counter inactive
Cc1ccc(N=Nc2ccc(O)c(P(=O)(c3ccccc3)c3ccccc3)c2)cc1	PP1 inh 18 (no result: Hsp70 activator, PKD1 kinase inh) | PP1 inh confirm 16 | PP5 inh counter inactive
CC1CC(C)CN(S(=O)(=O)c2ccc(C(=O)Nc3nnc(C4CC4)o3)cc2)C1 (stereo unspecified)	PP1 inh 19 (no result: Hsp70 activator, RBBP9 inhibitor, p97 inhibitor, PKD1 kinase inh) | PP1 inh confirm 27 | PP5 inh counter inactive
COc1cnc(-c2ccccn2)nc1Oc1ccc(Cl)cc1	PP1 inh 58 | PP1 inh confirm 39 | PP5 inh counter inactive
Cc1cc(OCCCn2ccnc2)cc(C(C)C)c1	none
CCC1CCCCN1S(=O)(=O)c1ccc(C(=O)Nc2nnc(C3CC3)o2)cc1 (stereo unspecified)	PP1 inh 23 (no result: Hsp70 activator, RBBP9 inhibitor, p97 inhibitor, PKD1 kinase inh) | PP1 inh confirm 26 | PP5 inh counter inactive
Clc1ccc(C2=C3CCCCn4c(-c5ccccc5)c[n+](c43)C2)cc1	PP1 inh 18 | PP1 inh confirm inactive | PP5 inh counter inactive
O=C1c2cccc3cccc(c23)C(=O)N1c1ccc2ncccc2c1	PP1 inh 23 | PP1 inh confirm inactive | PP5 inh counter inactive
O=C(CSc1nc2ccccc2o1)N/N=C/c1ccco1	none (no result: Hsp70 activator, RBBP9 inhibitor, p97 inhibitor, PKD1 kinase inh)
CCOC(=O)c1c(N2C(=O)Nc3cc(Cl)c(Cl)cc3N2O)sc2c1CCCCC2	PP1 inh 19 | PP1 inh confirm 17 | PP5 inh counter inactive
Cc1nc(Cl)c(C(=O)NCCc2ccccc2)c(C)c1[N+](=O)[O-]	none (no result: Hsp70 activator, RBBP9 inhibitor, p97 inhibitor, PKD1 kinase inh)
CC(=O)N(C)c1ccc(OCC(O)CN(c2ccccc2C)S(=O)(=O)c2ccc(C)cc2)cc1 (stereo unspecified)	none (no result: Hsp70 activator, RBBP9 inhibitor, p97 inhibitor, PKD1 kinase inh)
CC1(C)CC(=O)C2=C(C1)NC(Nc1nc3ccccc3o1)=NC2c1ccccn1 (stereo unspecified)	none
c1ccc(CNc2nc(-c3ccccc3)nc3ccccc23)cc1	none (no result: Hsp70 activator, RBBP9 inhibitor, p97 inhibitor, PKD1 kinase inh)
COc1cccc(-n2c(SCC(=O)Nc3ccc4c(c3)CCC4)nc3ccccc3c2=O)c1	PP1 inh 19 | PP1 inh confirm inactive | PP5 inh counter inactive
CN(C)c1ccc(C(=O)N/N=C/c2ccccn2)cc1	none (no result: Hsp70 activator, RBBP9 inhibitor, p97 inhibitor, PKD1 kinase inh)
COc1cc(/C=C2\SC(=N)N(c3ccc(F)cc3)C2=O)ccc1O	PP1 inh 26 | PP1 inh confirm 20 | PP5 inh counter inactive
CC(=O)c1ccc(C(=O)N2CCc3c([nH]c4ccccc34)C2c2cccc(C)n2)s1 (stereo unspecified)	none (no result: Hsp70 activator, PKD1 kinase inh)
COc1ccc(C(=O)/C=C/C(=O)N(Cc2ccccc2OC)C(C(=O)NC2CCCCC2)c2ccncc2)c(O)c1 (stereo unspecified)	none
COc1cccc(/C=N/NC(=O)N/N=C/c2cccc(OC)c2O)c1O	PP1 inh 21 (no result: Hsp70 activator, RBBP9 inhibitor, p97 inhibitor, PKD1 kinase inh) | PP1 inh confirm 16 | PP5 inh counter inactive
CCOc1ccc(/C=C2\SC(=S)N(CCC(=O)N(CCO)c3ccccc3)C2=O)cc1	PP1 inh 22 (no result: Hsp70 activator, RBBP9 inhibitor, p97 inhibitor, PKD1 kinase inh) | PP1 inh confirm inactive | PP5 inh counter inactive
CN(C)S(=O)(=O)c1ccc(N2CCCC2)c(C(=O)OCC(=O)N2CCN(c3ccccc3)CC2)c1	none (no result: Hsp70 activator, RBBP9 inhibitor, p97 inhibitor, PKD1 kinase inh)
CCC1(CC)C(=O)C2=C3C1[C@H](C(=O)OC)CC(C(=O)OC)C[C@H]3[C@H]1C(=O)N(c3ccccc3)C(=O)[C@H]1[C@H]2C (stereo partly specified)	none (no result: Hsp70 activator, RBBP9 inhibitor, p97 inhibitor, PKD1 kinase inh)
COC(=O)CCC(=O)OC1(C)C(=O)C2=CN(Cc3ccccc3)C(c3ccc(OC)cc3)=CC2=C(Br)C1=O (stereo unspecified)	PP1 inh 21, PP5 inh 10 (no result: Hsp70 activator, RBBP9 inhibitor, p97 inhibitor, PKD1 kinase inh) | PP1 inh confirm inactive | PP5 inh counter 28
CCOc1ccc2nc(NC3=NC(C)(C)C=C(C)N3)nc(C)c2c1	none
Cc1cc2c(o1)CC(C)(C)CC2=O	none
CCn1c(CSc2ncn[nH]2)nc2cc(C(=O)O)ccc21	none (no result: Hsp70 activator, PKD1 kinase inh)
O=[N+]([O-])c1ccc(O)c(P(=O)(c2ccccc2)c2ccccc2)c1	none (no result: Hsp70 activator, RBBP9 inhibitor, p97 inhibitor, PKD1 kinase inh)
COc1ccccc1/C=C/C=C(\C#N)C(=O)NC(C)c1ccccc1 (stereo unspecified)	none (no result: Hsp70 activator, RBBP9 inhibitor, p97 inhibitor, PKD1 kinase inh)
